# Test results taken from article PMC12823633 (Cancer Chemotherapy and Pharmacology, 2026).
# Key:
# [1] = Adverse events, DDI evaluation period; type: in vivo, human (patients with solid tumors)
# [2] = system: CYP3A4; conditions: human, plasma, oral, 2.5 mg
# [3] = target: T1, CYP2C8 (Homo sapiens, UniProt P10632); experiment: Clinical DDI: pioglitazone plasma PK with and without TAS-115; conditions: oral, 15 mg
# T1 sequence (P10632 1-490): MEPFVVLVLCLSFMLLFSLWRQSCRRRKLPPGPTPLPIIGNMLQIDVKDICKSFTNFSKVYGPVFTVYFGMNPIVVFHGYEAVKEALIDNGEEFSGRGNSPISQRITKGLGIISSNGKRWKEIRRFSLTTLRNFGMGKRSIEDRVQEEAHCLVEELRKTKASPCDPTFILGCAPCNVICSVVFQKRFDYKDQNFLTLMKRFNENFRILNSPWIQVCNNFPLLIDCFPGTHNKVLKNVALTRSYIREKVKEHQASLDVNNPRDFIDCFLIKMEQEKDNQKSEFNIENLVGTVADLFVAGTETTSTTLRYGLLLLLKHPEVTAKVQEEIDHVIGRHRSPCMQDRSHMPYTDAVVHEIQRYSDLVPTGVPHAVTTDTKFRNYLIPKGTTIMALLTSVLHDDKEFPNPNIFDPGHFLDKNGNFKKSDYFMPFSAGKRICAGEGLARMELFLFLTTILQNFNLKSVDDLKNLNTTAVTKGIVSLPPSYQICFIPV
# [4] = system: solid tumors; experiment: Anti-tumor efficacy, continuous administration period; type: in vivo, human (patients with solid tumors)
# Procedure, shortened: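 Open-label single-arm multicenter study in Japan. Test compound 250 mg given orally, fasted, on 5 consecutive days from Day 1 of repeated 21-day cycles (2 days off), until discontinuation. Investigator-assessed per RECIST 1.1. ORR is the % with best response CR/PR; DCR is the % with CR/PR/SD. OS in osteosarcoma runs from enrollment to death from any cause, censored at the last recorded follow-up or observation.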
# [5] = system: CYP2B6; conditions: read-out: IC50, reversible inhibition; ref unpublished inhouse data; cited from earlier work
# [6] = system: CYP2C9; conditions: read-out: IC50, reversible inhibition; ref unpublished inhouse data; cited from earlier work
# [7] = Adverse events, continuous administration period; type: in vivo, human (patients with solid tumors)
# [8] = TAS-115 trough plasma concentrations; type: in vivo, human (patients with solid tumors)
# [9] = system: CYP3A; conditions: time-dependent inhibition; ref unpublished inhouse data; cited from earlier work
# [10] = system: CYP2C8; conditions: read-out: IC50, reversible inhibition; ref unpublished inhouse data; cited from earlier work
# [11] = system: CYP2C19; conditions: read-out: IC50, reversible inhibition; ref unpublished inhouse data; cited from earlier work
# [12] = After Administration of TAS-115, DDI period (N=18)
# [13] = Before Administration of TAS-115 (N=18)
# [14] = Entire DDI Evaluation Period (N=18)
# [15] = All patients (N=16), efficacy-evaluable
# [16] = Continuous Administration Period (N=18)
# [17] = continuous administration period
compound,measurement,setting,value
"Cc1ncc2n1-c1ccc(Cl)cc1C(c1ccccc1F)=NC2 [Midazolam, midazolam, reference compound]",Any >=Grade 3 TRAEs Related to Midazolam,[1]; [12],0 (0.0) N (%)
same,Any TRAEs Related to Midazolam,[1]; [12],0 (0.0) N (%)
same,Any >=Grade 3 TRAEs Related to Midazolam,[1]; [13],0 (0.0) N (%)
same,Any TRAEs Related to Midazolam,[1]; [13],0 (0.0) N (%)
same,Any >=Grade 3 TRAEs Related to Midazolam,[1]; [14],0 (0.0) N (%)
same,Any TRAEs Related to Midazolam,[1]; [14],0 (0.0) N (%)
same,AUC(0-inf),[2],56.8 ng·h/mL
same,AUC(0-t),[2],55.5 ng·h/mL
same,Cmax,[2],21.9 ng/mL
"CCc1ccc(CCOc2ccc(CC3SC(=O)NC3=O)cc2)nc1 (stereo not drawn) [Pioglitazone, pioglitazone, reference compound]",AUC(0-inf),[3],7710 ng·h/mL
same,AUC(0-t),[3],6340 ng·h/mL
same,Cmax,[3],635 ng/mL
same,Any >=Grade 3 TRAEs Related to Pioglitazone,[1]; [12],0 (0.0) N (%)
same,Any TRAEs Related to Pioglitazone,[1]; [12],0 (0.0) N (%)
same,Any >=Grade 3 TRAEs Related to Pioglitazone,[1]; [13],0 (0.0) N (%)
same,Any TRAEs Related to Pioglitazone,[1]; [13],1 (5.6) N (%)
same,TRAE (Grade 1 diarrhoea) related to pioglitazone,"[1]; DDI evaluation period, pioglitazone administered before TAS-115",one patient
same,Any >=Grade 3 TRAEs Related to Pioglitazone,[1]; [14],0 (0.0) N (%)
same,Any TRAEs Related to Pioglitazone,[1]; [14],1 (5.6) N (%)
"CNC(=O)c1cc2c(Oc3ccc(NC(=S)NC(=O)Cc4ccccc4)cc3F)ccnc2cc1OC [TAS-115, pamufetinib]",CR,[4]; [15],0 (0.0) N (%)
same,Disease control rate (CR+PR+SD),[4]; [15],6 (37.5) N (%)
same,PD,[4]; [15],10 (62.5) N (%)
same,PR,[4]; [15],1 (6.3) N (%)
same,"Progression-free survival, Censored",[4]; [15],2 (12.5) N (%)
same,"Progression-free survival, Event",[4]; [15],14 (87.5) N (%)
same,"Progression-free survival, Median",[4]; [15],2.1 month
same,Response rate (CR+PR),[4]; [15],1 (6.3) N (%)
same,CR,[4]; Osteosarcoma (N=4),0 (0.0) N (%)
same,Disease control rate (CR+PR+SD),[4]; Osteosarcoma (N=4),2 (50.0) N (%)
same,"Overall survival, Censored",[4]; Osteosarcoma (N=4),1 (25.0) N (%)
same,"Overall survival, Event",[4]; Osteosarcoma (N=4),3 (75.0) N (%)
same,"Overall survival, Median",[4]; Osteosarcoma (N=4),13.8 month
same,PD,[4]; Osteosarcoma (N=4),2 (50.0) N (%)
same,PR,[4]; Osteosarcoma (N=4),1 (25.0) N (%)
same,"Progression-free survival, Censored",[4]; Osteosarcoma (N=4),0 (0.0) N (%)
same,"Progression-free survival, Event",[4]; Osteosarcoma (N=4),4 (100.0) N (%)
same,"Progression-free survival, Median",[4]; Osteosarcoma (N=4),7.0 month
same,Response rate (CR+PR),[4]; Osteosarcoma (N=4),1 (25.0) N (%)
same,DCR,"[4]; patients with solid tumors, 16 evaluable",37.5%
same,Any >=Grade 3 TEAEs,[1]; [12],2 (11.1) N (%)
same,Any >=Grade 3 TRAEs,[1]; [12],1 (5.6) N (%)
same,Any >=Grade 3 TRAEs Related to TAS-115,[1]; [12],1 (5.6) N (%)
same,Any SAEs,[1]; [12],0 (0.0) N (%)
same,Any TEAEs,[1]; [12],15 (83.3) N (%)
same,Any TEAEs Leading to Death,[1]; [12],0 (0.0) N (%)
same,Any TEAEs Leading to Discontinuation of Study Medication,[1]; [12],0 (0.0) N (%)
same,Any TEAEs Leading to Dose Interruption of TAS-115,[1]; [12],0 (0.0) N (%)
same,Any TEAEs Leading to Dose Reduction of TAS-115,[1]; [12],0 (0.0) N (%)
same,Any TRAEs,[1]; [12],15 (83.3) N (%)
same,Any TRAEs Leading to Death,[1]; [12],0 (0.0) N (%)
same,Any TRAEs Leading to Discontinuation of Study Medication,[1]; [12],0 (0.0) N (%)
same,Any TRAEs Related to TAS-115,[1]; [12],14 (77.8) N (%)
same,Any TRAEs Related to TAS-115 Leading to Dose Interruption of TAS-115,[1]; [12],0 (0.0) N (%)
same,Any TRAEs Related to TAS-115 Leading to Dose Reduction of TAS-115,[1]; [12],0 (0.0) N (%)
same,Any Treatment-Related SAEs,[1]; [12],0 (0.0) N (%)
same,Grade 3 or higher TRAE (anaemia) attributed to TAS-115,[1]; DDI evaluation period,one patient
same,patients reporting TEAEs,[1]; DDI evaluation period,83.3%
same,patients with TRAEs,[1]; DDI evaluation period,83.3%
same,patients with TRAEs related to TAS-115,[1]; DDI evaluation period,14 patients
same,patients with TEAEs of ≥ Grade 3,"[1]; DDI evaluation period, anemia and lipase increased",11.1%
same,Any >=Grade 3 TEAEs,[1]; [14],2 (11.1) N (%)
same,Any >=Grade 3 TRAEs,[1]; [14],1 (5.6) N (%)
same,Any >=Grade 3 TRAEs Related to TAS-115,[1]; [14],1 (5.6) N (%)
same,Any SAEs,[1]; [14],0 (0.0) N (%)
same,Any TEAEs,[1]; [14],15 (83.3) N (%)
same,Any TEAEs Leading to Death,[1]; [14],0 (0.0) N (%)
same,Any TEAEs Leading to Discontinuation of Study Medication,[1]; [14],0 (0.0) N (%)
same,Any TEAEs Leading to Dose Interruption of TAS-115,[1]; [14],0 (0.0) N (%)
same,Any TEAEs Leading to Dose Reduction of TAS-115,[1]; [14],0 (0.0) N (%)
same,Any TRAEs,[1]; [14],15 (83.3) N (%)
same,Any TRAEs Leading to Death,[1]; [14],0 (0.0) N (%)
same,Any TRAEs Leading to Discontinuation of Study Medication,[1]; [14],0 (0.0) N (%)
same,Any TRAEs Related to TAS-115,[1]; [14],14 (77.8) N (%)
same,Any TRAEs Related to TAS-115 Leading to Dose Interruption of TAS-115,[1]; [14],0 (0.0) N (%)
same,Any TRAEs Related to TAS-115 Leading to Dose Reduction of TAS-115,[1]; [14],0 (0.0) N (%)
same,Any Treatment-Related SAEs,[1]; [14],0 (0.0) N (%)
same,IC50,[5],6.03 µM
same,IC50,[6],2.03 µM
same,Any >=Grade 3 TEAEs,[7]; [16],8 (44.4) N (%)
same,Any >=Grade 3 TRAEs Related to TAS-115,[7]; [16],6 (33.3) N (%)
same,Any SAEs,[7]; [16],5 (27.8) N (%)
same,Any TEAEs,[7]; [16],18 (100.0) N (%)
same,Any TEAEs Leading to Death,[7]; [16],0 (0.0) N (%)
same,Any TEAEs Leading to Discontinuation of Study Medication,[7]; [16],1 (5.6) N (%)
same,Any TEAEs Leading to Dose Interruption of TAS-115,[7]; [16],10 (55.6) N (%)
same,Any TEAEs Leading to Dose Reduction of TAS-115,[7]; [16],1 (5.6) N (%)
same,Any TRAEs Leading to Death,[7]; [16],0 (0.0) N (%)
same,Any TRAEs Leading to Discontinuation of Study Medication,[7]; [16],1 (5.6) N (%)
same,Any TRAEs Related to TAS-115,[7]; [16],17 (94.4) N (%)
same,Any TRAEs Related to TAS-115 Leading to Dose Interruption of TAS-115,[7]; [16],9 (50.0) N (%)
same,Any TRAEs Related to TAS-115 Leading to Dose Reduction of TAS-115,[7]; [16],1 (5.6) N (%)
same,Any Treatment-Related SAEs,[7]; [16],2 (11.1) N (%)
same,Grade 3 rash maculo-papular leading to discontinuation of TAS-115,[7]; [17],One patient
same,TEAE blood creatine phosphokinase (CK) increased,[7]; [17],27.8%
same,TRAE of ≥ Grade 3 related to TAS-115: anaemia,[7]; [17],11.1%
same,TRAE related to TAS-115: alanine aminotransferase increased,[7]; [17],33.3%
same,TRAE related to TAS-115: anemia,[7]; [17],27.8%
same,TRAE related to TAS-115: aspartate aminotransferase increased,[7]; [17],55.6%
same,TRAE related to TAS-115: blood CK increased,[7]; [17],27.8%
same,TRAE related to TAS-115: platelet count decreased,[7]; [17],22.2%
same,TRAE related to TAS-115: rash,[7]; [17],22.2%
same,criteria for severe drug-induced liver injury (Hy’s law),[7]; [17],No criteria for severe drug-induced liver injury (Hy’s law) were met
same,patients reporting TEAEs,[7]; [17],100%
same,patients requiring dose interruption by AEs,[7]; [17],55.6%
same,patients requiring dose reduction due to AEs related to TAS-115,[7]; [17],5.6%
same,patients with SAEs,[7]; [17],27.8%
same,patients with TEAEs of ≥ Grade 3,[7]; [17],44.4%
same,patients with TRAEs of ≥ Grade 3 related to TAS-115,[7]; [17],33.3%
same,patients with TRAEs related to TAS-115,[7]; [17],94.4%
same,deaths,[7]; continuous administration period or within 30 days following discontinuation,No deaths occurred
same,"trough plasma concentration, arithmetic mean (standard deviation)","[8]; Day 4, 250 mg once daily oral",834.5 (318.68) ng/mL
same,"trough plasma concentration, arithmetic mean (standard deviation)","[8]; Day 5, 250 mg once daily oral",881.6 (378.03) ng/mL
same,concentration at 24 h,"[8]; human, plasma, po, 250 mg",576 ng/mL
same,concentration of the inhibitor required to achieve 50% of the maximum inactivation rate,[9],28.5 µmol/L
same,maximum inactivation rate constant,[9],0.0650 min⁻¹
same,IC50,[10],0.563 µM
same,IC50,[11],4.23 µM
